From ChEMBL document CHEMBL3797091, “Part 2. Notch-sparing γ-secretase inhibitors: The study of novel γ-amino naphthyl alcohols” (Bioorg Med Chem Lett, 2016)
≈ marks a conversion by molar mass, not a printed value. Calls of active or inactive are those of the source. The rule behind the calls is not given here.

Experiments:
Gamma-secretase = experiment: Inhibition of gamma secretase (unknown origin)-mediated notch processing by cell based assay; set-up: species or system Homo sapiens
[1] = molecular target: T1, Gamma-secretase (Homo sapiens) (UniProt Q96BI3+Q9NZ42+Q8WW43+P49768+Q92542+P49810); experiment: Inhibition of human gamma secretase mediated amyloid beta (1 to 40) production expressed in CHO cells at 50 uM using APP based Flag-C-100 as substrate after 4 hrs by ELISA; type: cell-based
In short: (§1)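 Enzyme: γ-secretase complex purified from CHO cells stably overexpressing all four human components. Substrate: recombinant APP-based C-100 FLAG. Reaction in 0.2% CHAPSO/HEPES, pH 7.5, at 37°C for 4 h, with compounds in DMSO (1% DMSO final). Stopped with 0.5% SDS. Aβ40 measured by commercial ELISA.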

[2] = Metabolic stability in rat liver microsomes assessed as parent compound remaining after 60 mins; type: ADME; details: read-out: Stability
[3] = Plasma protein binding in human; type: ADME, cell-free; details: read-out: PPB (converted)
[4] = Solubility of compound in PBS buffer at pH 7.4; type: physicochemical
[5] = molecular target: T1, Gamma-secretase (Homo sapiens); experiment: Inhibition of gamma secretase (unknown origin)-mediated amyloid beta (1 to 42) production at 30 uM by cell based assay
[6] = Permeability of the compound across apical to basolateral side; type: ADME; details: not told; read-out: permeability
[7] = Metabolic stability in human liver microsomes assessed as parent compound remaining after 60 mins; type: ADME; details: read-out: Stability
[8] = molecular target: T1, Gamma-secretase (Homo sapiens); experiment: Inhibition of human gamma secretase mediated notch 1 processing by Western blot analysis; type: protein-complex assay
[9] = molecular target: T1, Gamma-secretase (Homo sapiens); experiment: Inhibition of human gamma secretase mediated amyloid beta (1 to 40) production expressed in CHO cells at 100 uM using APP based Flag-C-100 as substrate after 4 hrs by ELISA; type: cell-based; in short: as §1
[10] = Lipophilicity, log D of the compound; type: physicochemical; details: octanol/water
[11] = molecular target: T1, Gamma-secretase (Homo sapiens); experiment: Inhibition of human gamma secretase mediated amyloid beta 42 production expressed in CHO cells at 100 uM using APP based Flag-C-100 as substrate after 4 hrs by ELISA; type: cell-based
[12] = molecular target: T1, Gamma-secretase (Homo sapiens); experiment: Inhibition of gamma secretase (unknown origin)-mediated amyloid beta (1 to 42) production at 100 uM by cell based assay
[13] = molecular target: T1, Gamma-secretase (Homo sapiens); experiment: Inhibition of gamma secretase (unknown origin)-mediated amyloid beta (1 to 40) production at 100 uM by cell based assay

Row | SMILES | inhibition [8] | inhibition [9] [%] | also measured
1 | CCC(CC)N(Cc1ccc(C(=O)O)cc1)S(=O)(=O)c1ccc(Cl)cc1 |  |  | IC50 (Gamma-secretase): 10 µM
2 | CCC(CC)(CN(Cc1ccccc1)C(C)C)C(=O)c1ccc2ccccc2c1 |  |  | inhibition [1]: 40%
3 | CC(C)N(CCC(O)c1ccc2ccccc2c1)Cc1ccccc1 (racemic) | inactive | 81 | remaining at 1 h [2]: 0%; fraction unbound [3]: 0.1; solubility [4]: 98 µM (≈ 32.7 µg/mL); inhibition [5]: 45%; Papp A→B [6]: 18.4 ×10⁻⁶ cm/s; remaining at 1 h [7]: 1%; logD [10]: 3.4; IC50 (Gamma-secretase): > 100 µM; inhibition [11]: 67%
4 | CCC(CC)(CN(Cc1ccccc1)C(C)C)C(O)c1ccc2ccccc2c1 (racemic) | inactive | 82 | inhibition [12]: 100%; inhibition [13]: 80%; IC50 (Gamma-secretase): > 75 µM
5 | CC(C)(C)N(CCC(O)c1ccc2ccccc2c1)Cc1ccccc1 (racemic) |  | 0 | 
6 | CC(C)CN(CCC(O)c1ccc2ccccc2c1)Cc1ccccc1 (racemic) |  | 0 | 
7 | CC(C)N(CCC(O)c1cc(C(F)(F)F)cc(C(F)(F)F)c1)Cc1ccccc1 (racemic) | Active | 15 | inhibition [5]: 81%
8 | CC(C)N(CCC(O)c1cc(F)cc(Cl)c1)Cc1ccccc1 (racemic) | Active | 30 | 
9 | CC(C)N(CCC(O)c1cc2ccccc2o1)Cc1ccccc1 (racemic) |  | 0 | 
10 | CC(C)N(CCC(O)c1ccc(C(C)(C)C)cc1)Cc1ccccc1 (racemic) | Active | 72 | inhibition [5]: 14%
11 | CC(C)N(CCC(O)c1ccc(OC2CCCCO2)cc1)Cc1ccccc1 (racemic) |  | 0 | 
12 | CC(C)N(CCC(O)c1ccc(OCc2ccccc2)cc1)Cc1ccccc1 (racemic) | inactive | 31 | 
13 | CC(C)N(CCC(O)c1ccc(Oc2ccccc2)cc1)Cc1ccccc1 (racemic) | inactive | 24 | 
14 | CC(C)N(CCC(O)c1ccc2c(c1)OCO2)Cc1ccccc1 (racemic) |  | 0 | 
15 | CC(C)N(CCC(O)c1ccc2ccccc2c1)Cc1cc(F)cc(F)c1 (racemic) | Active | 54 | 
16 | CC(C)N(CCC(O)c1ccc2ccccc2c1)Cc1ccc(C#N)cc1 (racemic) |  | 19 | 
17 | CC(C)N(CCC(O)c1ccc2ccccc2c1)Cc1ccc(Cl)c(Cl)c1 (racemic) | inactive | 60 | 
18 | CC(C)N(CCC(O)c1ccc2ccccc2c1)Cc1ccc(F)c(Cl)c1 (racemic) |  | 38 | 
19 | CC(C)N(CCC(O)c1ccc2ccccc2c1)Cc1ccc(F)c(F)c1 (racemic) | inactive | 64 | inhibition [12]: 23%
20 | CC(C)N(CCC(O)c1ccc2ccccc2c1)Cc1cccc(C#N)c1 (racemic) |  | 7 | 
21 | CC(C)N(CCC(O)c1ccc2ccccc2c1)c1ccccc1 (racemic) | Active | 68 | 

Row | SMILES | inhibition [8] | inhibition [9] [%] | also measured
22 | CC(C)N(CCC(O)c1cccc(Oc2ccccc2)c1)Cc1ccccc1 (racemic) | inactive | 30 | 
23 | CC(C)N(CCC(O)c1cccc2ccccc12)Cc1ccccc1 (racemic) | inactive | 46 | 
24 | CC(C)N(CCC(O)c1ccccc1)Cc1ccccc1 (racemic) | Active | 10 | 
25 | CC(C)N(CCCC(O)c1ccc2ccccc2c1)Cc1ccccc1 (racemic) | Active | 18 | 
26 | CC(C)N(Cc1ccccc1)CC(C)(C)C(O)c1ccc2ccccc2c1 (racemic) | inactive | 72 | 
27 | CC(C)N(Cc1ccccc1)CC(O)c1ccc2ccccc2c1 (racemic) | Active | 0 | 
28 | CCC(CC)(CN(Cc1ccc(Cl)c(Cl)c1)C(C)C)C(O)c1ccc2ccccc2c1 (racemic) | inactive | 59 | 
29 | CCC(CC)(CN(Cc1ccc(F)c(F)c1)C(C)C)C(O)c1ccc2ccccc2c1 (racemic) | inactive | 69 | 
30 | CCN(CCC(O)c1ccc2ccccc2c1)Cc1ccccc1 (racemic) |  | 15 | 
31 | CN(CCC(O)c1ccc2ccccc2c1)Cc1ccccc1 (racemic) | inactive | 15 | 
32 | COC(CCN(Cc1ccccc1)C(C)C)c1ccc2ccccc2c1 (racemic) | inactive | 51 | 
33 | COc1cc(CN(CCC(O)c2ccc3ccccc3c2)C(C)C)cc(OC)c1 (racemic) | inactive | 17 | 
34 | COc1ccc(CN(CCC(O)c2ccc3ccccc3c2)C(C)C)cc1 (racemic) | inactive | 55 | 
35 | COc1ccc(N2CCN(CCC(O)c3ccc4ccccc4c3)CC2)cc1 (racemic) |  | 0 | 
36 | Cc1ccc(C(O)CCN(Cc2ccccc2)C(C)C)cc1F (racemic) | Active | 29 | 
37 | OC(CCN(Cc1ccccc1)C1CC1)c1ccc2ccccc2c1 (racemic) |  | 36 | 
38 | OC(CCN(Cc1ccccc1)Cc1ccccc1)c1ccc2ccccc2c1 (racemic) |  | 32 | 
39 | OC(CCN1CCN(Cc2ccccc2)CC1)c1ccc2ccccc2c1 (racemic) | inactive | 15 | 
40 | OC(CCN1CCN(c2ccc(F)cc2)CC1)c1ccc2ccccc2c1 (racemic) | inactive | 61 | 
41 | OC(CCN1CCN(c2cccc(C(F)(F)F)c2)CC1)c1ccc2ccccc2c1 (racemic) | inactive | 38 | inhibition [11]: 14%
42 | OC(CCN1CCN(c2ccccc2)CC1)c1ccc2ccccc2c1 (racemic) | inactive | 0 | 
